Data as given in ChEMBL document CHEMBL1909506, “Synthesis and anti-tumor activities of N'-benzylidene-2-(4-oxothieno[2,3-d]pyrimidin-3(4H)-yl)acetohydrazone derivatives” (Bioorg Med Chem Lett, 2011).
Activity calls are given as the source filed them. The rule behind the calls is not given here.

Tests used:
HeLa [1] = experiment: Cytotoxicity against human HeLa cells assessed as growth inhibition after 48 hrs by MTT assay; format: functional, cell-based
In short: (§1)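 Dose-response MTT assay, 48 h exposure. Compounds run at multiple concentrations; IC50 taken as the concentration giving 50% growth inhibition. HEK-293T (human embryonic kidney cells transformed with adenovirus 5 DNA and SV40 large T-antigen) served as the normal-cell model.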

MDA-MB-231 [2] = experiment: Cytotoxicity against human MDA-MB-231 cells assessed as growth inhibition at 20 uM after 48 hrs by MTT assay; format: functional; settings: MDA-MB-231, 48 h, read-out: GI
In short: (§2)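 Single-concentration screen at 20 µM. Cell growth inhibition read by standard MTT assay after 48 h treatment and expressed as inhibition ratio.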

[3] = molecular target: Induced myeloid leukemia cell differentiation protein Mcl-1 (Homo sapiens) (UniProt Q07820); experiment: Inhibition of mouse/human MCL1 expressed in Escherichia coli BL21 at 1 uM to 50 uM using FAM-labeled Bid-BH3 as tracer by fluorescence polarization assay
MDA-MB-231 [4] = experiment: Cytotoxicity against human MDA-MB-231 cells assessed as growth inhibition after 48 hrs by MTT assay; format: functional, cell-based; settings: for IC50: MDA-MB-231, 48 h; in short: as §1
HeLa [5] = experiment: Induction of apoptosis in human HeLa cells at 20 uM after 24 hrs using PI staining by flow cytometry relative to control; format: functional
A549 [6] = experiment: Cytotoxicity against human A549 cells assessed as growth inhibition at 20 uM after 48 hrs by MTT assay; format: functional; settings: for inhibition of growth at 20 µM: A549, 48 h, read-out: GI; in short: as §2
HeLa [7] = experiment: Cytotoxicity against human HeLa cells assessed as growth inhibition at 20 uM after 48 hrs by MTT assay; format: functional; settings: read-out: GI; in short: as §2
HEK-293T = experiment: Cytotoxicity against human HEK293T cells assessed as growth inhibition after 48 hrs by MTT assay; format: cell-based; in short: as §1
A549 [8] = experiment: Cytotoxicity against human A549 cells assessed as growth inhibition after 48 hrs by MTT assay; format: functional, cell-based; settings: for IC50: A549, 48 h; in short: as §1
HeLa [9] = experiment: Induction of apoptosis in human HeLa cells assessed as sub-diploid DNA content at 20 uM after 24 hrs using PI staining by flow cytometry (reference value: 6%); format: functional
HeLa [10] = experiment: Induction of apoptosis in human HeLa cells assessed as increase in level of cleaved caspase-3 at 20 uM after 12 hrs by immunoblotting; format: functional, cell-based
HeLa [11] = experiment: Induction of apoptosis in human HeLa cells assessed as increase in level of cleaved PARP at 20 uM after 12 hrs by immunoblotting; format: functional, cell-based
[12] = molecular target: Induced myeloid leukemia cell differentiation protein Mcl-1 (Homo sapiens) (UniProt Q07820); experiment: Inhibition of mouse/human MCL1 expressed in Escherichia coli BL21 at 50 uM using FAM-labeled Bid-BH3 as tracer by fluorescence polarization assay

## O=C(Cn1cnc2scc(-c3ccccc3)c2c1=O)N/N=C/c1ccc(Cl)c([N+](=O)[O-])c1
HeLa [1]
  IC50: 11 µM
  growth inhibition (GI): Dose-dependent effect
MDA-MB-231 [2]
  inhibition of growth at 20 µM: 29%
[3]
  inhibition: inactive
MDA-MB-231 [4]
  growth inhibition (GI): Dose-dependent effect
  IC50: 20 µM
HeLa [5]
  Activity: 8%
A549 [6]
  inhibition of growth at 20 µM: 66%
HeLa [7]
  inhibition of growth at 20 µM: 64%
HEK-293T
  IC50: > 50 µM
A549 [8]
  growth inhibition (GI): Dose-dependent effect
  IC50: 16 µM

## O=C(Cn1cnc2sc3c(c2c1=O)CCCCC3)N/N=C/c1ccc(Cl)c([N+](=O)[O-])c1
HeLa [1]
  IC50: 6 µM
MDA-MB-231 [2]
  inhibition of growth at 20 µM: 66%
[3]
  inhibition: inactive
MDA-MB-231 [4]
  IC50: 23 µM
HeLa [5]
  Activity: 6%
A549 [6]
  growth inhibition (GI): inactive
HeLa [7]
  inhibition of growth at 20 µM: 96%
HEK-293T
  IC50: > 50 µM
A549 [8]
  IC50: > 50 µM

## O=C(Cn1cnc2scc(-c3ccc4ccccc4c3)c2c1=O)N/N=C/c1ccc(Cl)c([N+](=O)[O-])c1
HeLa [1]
  IC50: 24 µM
  growth inhibition (GI): Dose-dependent effect
HeLa [9]
  Activity: 20%
MDA-MB-231 [2]
  inhibition of growth at 20 µM: 55%
[3]
  inhibition: inactive
MDA-MB-231 [4]
  growth inhibition (GI): Dose-dependent effect
  IC50: 20 µM
A549 [6]
  inhibition of growth at 20 µM: 69%
HeLa [7]
  inhibition of growth at 20 µM: 69%
HEK-293T
  IC50: > 50 µM
HeLa [10]
  Activity: Active
A549 [8]
  growth inhibition (GI): Dose-dependent effect
  IC50: 13 µM
HeLa [11]
  Activity: Active

## Cc1cc(-c2csc3ncn(CC(=O)N/N=C/c4ccc(Cl)c(F)c4)c(=O)c23)ccc1Cl
HeLa [1]
  IC50: 15 µM
  growth inhibition (GI): Dose-dependent effect
HeLa [9]
  Activity: 27%
MDA-MB-231 [2]
  inhibition of growth at 20 µM: 74%
[3]
  inhibition: inactive
MDA-MB-231 [4]
  growth inhibition (GI): Dose-dependent effect
  IC50: 16 µM
A549 [6]
  inhibition of growth at 20 µM: 51%
HeLa [7]
  inhibition of growth at 20 µM: 52%
HEK-293T
  IC50: > 50 µM
[12]
  inhibition: 40%
HeLa [10]
  Activity: Active
A549 [8]
  growth inhibition (GI): Dose-dependent effect
  IC50: 17 µM
HeLa [11]
  Activity: Active
